This note sets out measurements from PMC10203381 (Plant Communications, 2022).

One series deals with T1, EcDXS (Escherichia coli, UniProt P77488).
T1 sequence (P77488 1-620): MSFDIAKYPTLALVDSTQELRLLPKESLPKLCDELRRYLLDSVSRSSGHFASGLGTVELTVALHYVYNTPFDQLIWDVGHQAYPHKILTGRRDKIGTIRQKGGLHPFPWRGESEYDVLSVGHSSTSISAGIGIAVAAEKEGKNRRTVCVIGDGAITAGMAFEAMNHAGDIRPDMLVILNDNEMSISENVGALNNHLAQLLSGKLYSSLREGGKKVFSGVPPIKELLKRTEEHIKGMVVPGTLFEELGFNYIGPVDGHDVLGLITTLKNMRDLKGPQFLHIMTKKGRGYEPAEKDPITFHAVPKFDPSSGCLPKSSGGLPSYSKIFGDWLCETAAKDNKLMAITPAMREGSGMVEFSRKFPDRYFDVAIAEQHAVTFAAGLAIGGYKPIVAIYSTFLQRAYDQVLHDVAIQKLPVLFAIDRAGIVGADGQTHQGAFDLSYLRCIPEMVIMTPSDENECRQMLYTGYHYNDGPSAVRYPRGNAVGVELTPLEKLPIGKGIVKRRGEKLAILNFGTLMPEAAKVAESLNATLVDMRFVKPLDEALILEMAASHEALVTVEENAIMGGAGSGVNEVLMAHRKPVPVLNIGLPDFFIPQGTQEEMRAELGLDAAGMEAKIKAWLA
The series is classed as cell-based.

For series [1], the target named is T2, SlDXS1 (Solanum lycopersicum, UniProt Q9XH50).
T2 sequence (Q9XH50 58-719): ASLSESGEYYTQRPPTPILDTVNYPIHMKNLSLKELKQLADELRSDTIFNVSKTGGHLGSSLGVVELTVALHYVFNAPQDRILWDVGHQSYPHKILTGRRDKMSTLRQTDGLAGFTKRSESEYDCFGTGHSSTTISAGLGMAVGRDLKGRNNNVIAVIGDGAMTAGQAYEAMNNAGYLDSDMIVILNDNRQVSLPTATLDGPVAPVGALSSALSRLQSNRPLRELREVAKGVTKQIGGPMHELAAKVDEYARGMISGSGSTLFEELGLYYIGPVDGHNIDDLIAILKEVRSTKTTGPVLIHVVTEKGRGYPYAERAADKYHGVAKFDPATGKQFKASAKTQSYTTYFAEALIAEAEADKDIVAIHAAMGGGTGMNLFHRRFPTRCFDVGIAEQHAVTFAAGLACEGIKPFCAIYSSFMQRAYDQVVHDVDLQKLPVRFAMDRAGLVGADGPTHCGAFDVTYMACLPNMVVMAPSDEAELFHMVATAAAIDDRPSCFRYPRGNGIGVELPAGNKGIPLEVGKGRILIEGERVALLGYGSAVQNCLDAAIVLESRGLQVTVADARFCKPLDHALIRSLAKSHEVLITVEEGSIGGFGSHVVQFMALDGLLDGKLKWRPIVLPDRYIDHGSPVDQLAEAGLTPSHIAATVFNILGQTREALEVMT
The series is classed as cell-based.

Series [2] relates to E. coli EcAB4-10 cells (EcDXS activity).
In series [3] the target is T2, SlDXS1. Kind of series: Isothermal titration calorimetry. Format: binding. For orientation: Isothermal titration calorimetry measures the heat released or taken up as one component is titrated into another.
Series [4] deals with MEP pathway intermediates in N. benthamiana leaves. The series is classed as in vivo, Nicotiana benthamiana. The conditions noted are these: leaves infiltrated with SlDXS1, FSM 200 μM or NF 40 μM, 5 dpi; for Metabolite concentration DXP: control 7.69; for Metabolite concentration MEP: control 351.35; for Metabolite concentration MEcPP: control 671.68.
For series [5], the system named is SlDXS1. The series is classed as in vivo, Nicotiana benthamiana. The conditions noted are these: FSM 200 μM or NF 40 μM; 5 dpi; compared with mock-treated controls. Put shortly: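 Agrobacterium GV3101 carrying untagged SlDXS1 at OD600 0.8 in MES/MgCl2/acetosyringone buffer, pH 5.6, was mixed 9:1 with an HcPro strain. FSM 200 μM, NF 40 μM or water was added before infiltrating 4-week-old leaves. At 5 dpi, about 300 mg of frozen tissue was extracted in TKMES with protease inhibitors and Triton, then cleared at 2800 g, 4°C. Samples in non-denaturing loading buffer were run on 7% SDS-PAGE and blotted with anti-DXS 1:500 overnight at 4°C.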

The next series deals with SlDXS1-GFP. Format: in vivo, Nicotiana benthamiana. The conditions noted are these: 3 dpi; for number of fluorescent spots (SlDXS1-GFP aggregates) per chloroplast: FSM 200 μM or NF 40 μM, compared with untreated controls. Put shortly: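 Agrobacterium GV3101 carrying SlDXS1-GFP was resuspended to OD600 0.8 in 10 mM MgCl2, 10 mM MES, 150 μM acetosyringone, pH 5.6. It was held 1.5 h at 28°C, then mixed 9:1 with an HcPro silencing-suppressor strain. FSM 200 μM, NF 40 μM or water was added before infiltrating leaves of 4-week-old plants. At 3 dpi, confocal imaging used 488 nm excitation and BP515-525 emission alongside chlorophyll fluorescence. Chloroplast and GFP-dot areas were measured from ≥7 images of different leaves, shown as mean and SD.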

Another series concerns N. benthamiana leaves. In words: Leaf bleaching after infiltration with inhibitors. The series is classed as in vivo, Nicotiana benthamiana. The conditions noted are these: FSM 200 μM or NF 40 μM in the agroinfiltration mixture; observed at 5 dpi. The procedure, abridged:
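Leaves of 4-week-old plants were agroinfiltrated with an SlDXS1 construct plus an HcPro silencing suppressor (9:1). FSM 200 μM, NF 40 μM or water was included in the infiltration mixture. Bleaching was scored visually at 5 dpi.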

As to `C[C@@](O)(CCO)CC(=O)O` [MVA, mevalonic acid], at EcDXS, the “proportion of EcDXS dimers” value is “proportion of dimers decreased” and the “ratio of insoluble (aggregated) to soluble EcDXS protein” value is “higher ratio of insoluble (aggregated) to soluble”. Also, at SlDXS1 [1], the “proportion of SlDXS1 dimers” value is listed as “proportion of dimers decreased” and the “ratio of insoluble (aggregated) to soluble SlDXS1 protein” value was “higher ratio of insoluble (aggregated) to soluble”. Moreover, in series [2], the “cell growth (OD600)” value is listed as “did not show any growth impairment”, the “intracellular DXP levels” value was “much lower” and the “intracellular IPP/DMAPP levels” value is given as “markedly increased”.

Consider `Cc1ncc(C[n+]2csc(CCO[P@](=O)(O)OP(=O)(O)O)c2C)c(N)n1` [TPP, thiamine diphosphate], for which binding at SlDXS1 [3] was characterised by a dissociation constant (Kd) of 4.2 ± 0.7 µM.

For the compound `O=CN(O)CCCP(=O)(O)O` [FSM, fosmidomycin], in series [4], the “Metabolite concentration DXP” value is 641.99 pg/mg dry weight, the “Metabolite concentration MEP” value is 7.67 pg/mg dry weight and the “Metabolite concentration MEcPP” value is on record as 31.03 pg/mg dry weight. Also, the “dimer-to-monomer ratio of SlDXS1” value with SlDXS1 [5] is given as “increased”. Also, the “number of fluorescent spots (SlDXS1-GFP aggregates) per chloroplast” value in the series with SlDXS1-GFP was “higher amounts”. The leaf phenotype result in the series on N. benthamiana leaves was “bleaching phenotype”.

`CNc1cnn(-c2cccc(C(F)(F)F)c2)c(=O)c1Cl` [NF, norflurazon]: in series [4], the “Metabolite concentration DXP” value came to 5.73 pg/mg dry weight, the “Metabolite concentration MEP” value turned out to be 175.33 pg/mg dry weight and the “Metabolite concentration MEcPP” value was determined as 405.61 pg/mg dry weight. For the same compound, the “dimer-to-monomer ratio of SlDXS1” value in the series on SlDXS1 [5] is “decreased”. For the same compound, in the series on SlDXS1-GFP, the “number of fluorescent spots (SlDXS1-GFP aggregates) per chloroplast” value is listed as “lower amounts”. In addition, the “size of the fluorescent spots (SlDXS1-GFP aggregates)” value in the series with SlDXS1-GFP (NF 40 μM) is listed as “larger”. Moreover, the leaf phenotype entry in the series with N. benthamiana leaves is recorded as “bleaching phenotype”.
